Data taken from ChEMBL document CHEMBL1135739, “Radiolabeled amino acids for tumor imaging with PET: radiosynthesis and biological evaluation of 2-amino-3-[18F]fluoro-2-methylpropanoic acid and 3-[18F]fluoro-2-methyl-2-(methylamino)propanoic acid” (J Med Chem, 2002).
“And” between values parts separate entries of the source, which are not always exact repeats. Equal values may be shown once.

Legend:
Rattus norvegicus [1] = species: Rattus norvegicus; experiment: Radioactivity distribution in liver of normal fischer rat after injection of [18F]-fluoro-2-methyl-2-(methylamino)propanoic acid after 120 min.; assay type: ADME, organism-based; settings: in vivo, 2 h
Outline: (§1)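 Male Fischer 344 rats (200–250 g), fed ad libitum, anesthetized with intramuscular ketamine:xylazine (1:1, 0.1 mL/100 g). About 85 μCi tracer in 0.3 mL sterile water was given by tail-vein catheter. Groups of four were killed at 5, 30, 60 or 120 min. Tissues were weighed and gamma-counted against dose standards, decay-corrected, and expressed as %ID/g (mean ± standard error).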

Rattus norvegicus [2] = species: Rattus norvegicus; experiment: Radioactivity distribution in testis of normal fischer rat after injection of [18F]-fluoro-2-methyl-2-(methylamino)propanoic acid after 30 min.; assay type: ADME, organism-based; settings: in vivo, 0.5 h
Outline: (§2)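 Male Fischer 344 rats (200–250 g), fed ad libitum, under intramuscular ketamine:xylazine anesthesia, got ~85 μCi radiotracer in 0.3 mL sterile water by tail-vein catheter. Groups of four were killed at 5, 30, 60 or 120 min. Dissected tissues were weighed and gamma-counted with dose standards. Counts were decay-corrected and given as %ID/g, mean ± standard error. Tissues were compared by one-way ANOVA.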

Rattus norvegicus [3] = species: Rattus norvegicus; experiment: Radioactivity distribution in lung of normal fischer rat after injection of [18F]-fluoro-2-methyl-2-(methylamino)propanoic acid after 30 min.; assay type: ADME, organism-based; settings: in vivo, 0.5 h; outline: as §1
Rattus norvegicus [4] = species: Rattus norvegicus; experiment: Radioactivity distribution in liver of normal fischer rat after injection of [18F]-fluoro-2-methyl-2-(methylamino)propanoic acid after 30 min.; assay type: ADME, organism-based; settings: in vivo, 0.5 h; outline: as §1
Rattus norvegicus [5] = species: Rattus norvegicus; experiment: Radioactivity distribution in spleen of normal fischer rat after injection of [18F]-fluoro-2-methyl-2-(methylamino)propanoic acid after 120 min.; assay type: ADME, organism-based; settings: in vivo, 2 h; outline: as §1
Rattus norvegicus [6] = species: Rattus norvegicus; experiment: Radioactivity distribution in brain of normal fischer rat after injection of [18F]-fluoro-2-methyl-2-(methylamino)propanoic acid after 60 min.; assay type: ADME, organism-based; settings: in vivo, 1 h
Outline: (§3)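 Normal male Fischer 344 rats (200–250 g), anesthetized with i.m. ketamine:xylazine (1:1), got ~85 μCi of tracer in 0.3 mL sterile water i.v. via tail-vein catheter. Groups of four were killed at 5, 30, 60 or 120 min. Tissues were weighed and gamma-counted against dose standards, and counts were decay-corrected to %ID/g. Results are mean ± standard error (n = 4), compared by one-way ANOVA.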

Rattus norvegicus [7] = species: Rattus norvegicus; experiment: Radioactivity distribution in testis of normal fischer rat after injection of [18F]-fluoro-2-methyl-2-(methylamino)propanoic acid after 5 min.; assay type: ADME, organism-based; settings: in vivo; outline: as §2
Rattus norvegicus [8] = species: Rattus norvegicus; experiment: Radioactivity distribution in pancreas of normal fischer rat after injection of [18F]-fluoro-2-methyl-2-(methylamino)propanoic acid after 5 min.; assay type: ADME, organism-based; settings: in vivo; outline: as §1
Rattus norvegicus [9] = species: Rattus norvegicus; experiment: Radioactivity distribution in muscle of normal fischer rat after injection of [18F]-fluoro-2-methyl-2-(methylamino)propanoic acid after 30 min.; assay type: ADME, organism-based, Muscle tissue; settings: in vivo, 0.5 h; outline: as §1
Rattus norvegicus [10] = species: Rattus norvegicus; experiment: Radioactivity distribution in bone of normal fischer rat after injection of [18F]-fluoro-2-methyl-2-(methylamino)propanoic acid after 30 min.; assay type: ADME, organism-based, Bone element; settings: in vivo, 0.5 h; outline: as §3
Rattus norvegicus [11] = species: Rattus norvegicus; experiment: Radioactivity distribution in lung of normal fischer rat after injection of [18F]-fluoro-2-methyl-2-(methylamino)propanoic acid after 120 min.; assay type: ADME, organism-based; settings: in vivo, 2 h; outline: as §1
Rattus norvegicus [12] = species: Rattus norvegicus; experiment: Radioactivity distribution in testis of normal fischer rat after injection of [18F]-fluoro-2-methyl-2-(methylamino)propanoic acid after 120 min.; assay type: ADME, organism-based; settings: in vivo, 2 h; outline: as §2
Rattus norvegicus [13] = species: Rattus norvegicus; experiment: Radioactivity distribution in kidney of normal fischer rat after injection of [18F]-fluoro-2-methyl-2-(methylamino)propanoic acid after 5 min.; assay type: ADME, organism-based; settings: in vivo; outline: as §3
Rattus norvegicus [14] = species: Rattus norvegicus; experiment: Radioactivity distribution in tumor of tumor-bearing fischer rat after injection of [18F]-fluoro-2-methyl-2-(methylamino)propanoic acid after 60 min.; settings: in vivo, 1 h
Rattus norvegicus [15] = species: Rattus norvegicus; experiment: Radioactivity distribution in heart of normal fischer rat after injection of [18F]-fluoro-2-methyl-2-(methylamino)propanoic acid after 60 min.; assay type: ADME, organism-based; settings: in vivo, 1 h; outline: as §3
Rattus norvegicus [16] = species: Rattus norvegicus; experiment: Radioactivity distribution in pancreas of normal fischer rat after injection of [18F]-fluoro-2-methyl-2-(methylamino)propanoic acid after 60 min.; assay type: ADME, organism-based; settings: in vivo, 1 h; outline: as §1
Rattus norvegicus [17] = species: Rattus norvegicus; experiment: Radioactivity distribution in kidney of normal fischer rat after injection of [18F]-fluoro-2-methyl-2-(methylamino)propanoic acid after 30 min.; assay type: ADME, organism-based; settings: in vivo, 0.5 h; outline: as §3
Rattus norvegicus [18] = species: Rattus norvegicus; experiment: Radioactivity distribution in bone of normal fischer rat after injection of [18F]-fluoro-2-methyl-2-(methylamino)propanoic acid after 120 min.; assay type: ADME, organism-based, Bone element; settings: in vivo, 2 h; outline: as §3
Rattus norvegicus [19] = species: Rattus norvegicus; experiment: Radioactivity distribution in brain of normal fischer rat after injection of [18F]-fluoro-2-methyl-2-(methylamino)propanoic acid after 5 min.; assay type: ADME, organism-based; settings: in vivo; outline: as §3
Rattus norvegicus [20] = species: Rattus norvegicus; experiment: Radioactivity distribution in tumor of tumor-bearing fischer rat after injection of [18F]-fluoro-2-methyl-2-(methylamino)propanoic acid after 5 min.; settings: in vivo
Rattus norvegicus [21] = species: Rattus norvegicus; experiment: Radioactivity distribution in brain of normal fischer rat after injection of [18F]-fluoro-2-methyl-2-(methylamino)propanoic acid after 120 min.; assay type: ADME, organism-based; settings: in vivo, 2 h; outline: as §3
Rattus norvegicus [22] = species: Rattus norvegicus; experiment: Radioactivity distribution in spleen of normal fischer rat after injection of [18F]-fluoro-2-methyl-2-(methylamino)propanoic acid after 5 min.; assay type: ADME, organism-based; settings: in vivo; outline: as §2
Rattus norvegicus [23] = species: Rattus norvegicus; experiment: Radioactivity distribution in kidney of normal fischer rat after injection of [18F]-fluoro-2-methyl-2-(methylamino)propanoic acid after 120 min.; assay type: ADME, organism-based; settings: in vivo, 2 h; outline: as §3

With `CNC(C)(C[18F])C(=O)O.Cl` (stereo not drawn) the ID/g (Rattus norvegicus [1]) was 0.58% and 0.41%, the ID/g (Rattus norvegicus [2]) was 0.11% and the ID/g (Rattus norvegicus [3]) was 0.5%. The ID/g (Rattus norvegicus [4]) was 0.72%, the ID/g (Rattus norvegicus [5]) was 0.47% and 0.4% and the ID/g (Rattus norvegicus [6]) was 0.03% and < 0.022%. For the same compound, the ID/g (Rattus norvegicus [7]) was 0.17% and 0.19%, the ID/g (Rattus norvegicus [8]) was 2.73% and 2.95% and the ID/g (Rattus norvegicus [9]) was 0.16%. The ID/g (Rattus norvegicus [10]) was 0.32%, the ID/g (Rattus norvegicus [11]) was 0.3% and 0.19% and the ID/g (Rattus norvegicus [12]) was 0.06% and 0.08%. The ID/g (Rattus norvegicus [13]) was 8.12% and 9.33%, the ID/g (Rattus norvegicus [14]) was 2.28% and the ID/g (Rattus norvegicus [15]) was 0.2% and 0.25%. The ID/g (Rattus norvegicus [16]) was 3.24% and 2.42%, the ID/g (Rattus norvegicus [17]) was 4.6% and the ID/g (Rattus norvegicus [18]) was 0.2% and 0.19%. For the same compound, the ID/g (Rattus norvegicus [19]) was 0.04% and < 0.032%, the ID/g (Rattus norvegicus [20]) was 1.29% and the ID/g (Rattus norvegicus [21]) was 0.03% and < 0.02%. For the same compound, the ID/g (Rattus norvegicus [22]) was 0.44% and 0.47% and the ID/g (Rattus norvegicus [23]) was 1.36% and 1.59%.
